In publication PMC3589724 (Scientific Reports, 2013):
Where two headings read alike, the source gives them in different places.

Legend:
CaM = conditions: in vivo CaM binding, cited from earlier work
apoCaM = assay: ITC binding to apo CaM; conditions: for Association constant Ka: apoCaM, buffer A (20 mM Imidazole pH 8.0, 100 mM NaCl, 2 mM EGTA), 24°C, single-site fitting model
Method in brief: (§1)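 CaM (His6-tagged, E. coli-expressed; mutants made by inverse PCR) is injected into full-length wild-type or point-mutant Nm/Ng, or into synthetic IQ peptides (Nm 34–57, Ng 27–50). Apo and mutant CaM are in buffer A; Ca2+/CaM is in buffer B. Samples are degassed. VP-ITC or iTC200, 24°C, 10 (or 2) μl injections at 5 (or 2) min intervals. Buffer-titration dilution heats are subtracted, and a single-site fit gives Ka.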

Ca^2+/CaM = assay: ITC binding to Ca^2+/CaM; conditions: buffer B (20 mM HEPES pH 8.0, 100 mM NaCl, 10 mM CaCl2), 24°C, single-site fitting model
Method in brief: as §1

CaMWT = assay: ITC binding to wild-type CaM; conditions: point mutants of Nm/Ng
Method in brief: as §1

[1] = test system: synaptic transmission, CA1 hippocampal synapses; conditions: cited from earlier work
[2] = Ser36-phosphorylated; cited from earlier work
CaME85A/F142A = assay: ITC binding to CaM double mutant E85A/F142A; conditions: buffer A (20 mM Imidazole pH 8.0, 100 mM NaCl, 2 mM EGTA), 24°C
Method in brief: as §1

Substance | Association constant Ka (apoCaM) | Association constant Ka (Ca^2+/CaM) | Ng-CaM binding (CaM) | other results
Arg38Gln (R38Q): Ng point mutant Arg38Gln (literature) |  |  | reduce Ng-CaM binding | Ng-CaM binding (CaM; listed as Arg38Gln): reduce the binding strength
Ile33Gln (I33Q): Ng point mutant Ile33Gln (literature) |  |  | completely inhibits the binding | 
NgIQ: synthetic wild-type IQ motif peptide of Ng, aa27–50 (NAAAAKIQASFRGHMARKKIKSGE) | 2.3 10^6 M^−1 | 0.3 10^6 M^−1 |  | 
NgR38A: full-length Ng point mutant Arg38Ala; GFP-tagged in the electrophysiology experiments |  |  |  | binding to apo CaM (in words) (apoCaM; mutant Ng): does not bind to the apo CaM; binding to CaM (in words) (CaMWT): completely abolish
Ser36-phosphorylated Ng: Ng phosphorylated at Ser36 by PKC [reference compound] |  |  |  | synaptic strength ([1]; Ser36-phosphorylated): unable to enhance synaptic strength; binding to CaM and phosphatidic acid [2]: unable to bind CaM and phosphatidic acid
Ser36Asp (S36D): Ng point mutant Ser36Asp (literature) |  |  | reduce Ng-CaM binding | 
neuromodulin [NmWT] | 7.9 10^6 M^−1 | 0.52 10^6 M^−1 |  | Association constant Ka (CaME85A/F142A): 0.46 10^6 M^−1

Continued, in another order:

Association constant Ka (apoCaM) | Association constant Ka (Ca^2+/CaM) | Substance | Ng-CaM binding (CaM) | other results
25 10^6 M^−1 | 1.6 10^6 M^−1 | NmIQ: synthetic wild-type IQ motif peptide of Nm, aa34–57 |  | 
23 10^6 M^−1 | 0.96 10^6 M^−1 | neurogranin [NgWT] |  | affinity to apo CaM relative to Ca^2+/CaM (apoCaM; in words): higher affinity than that to Ca^2+/CaM; synaptic transmission / strength ([1]; overexpression, listed as wild-type Ng): potentiates synaptic transmission; synaptic strength ([1]; through interaction with CaM): enhances synaptic strength
